The source made the active and inactive calls. The rule behind the calls is not given here. Bounds are passed on as bounds.

For series [1], the target named is T1, Delta-type opioid receptor (Homo sapiens, UniProt P41143). Briefly: Displacement of [3H]diprenorphine from human opioid delta receptor expressed in HEK293 cells after 120 mins by scintillation counting. The series is classed as cell-based. A digest of the protocol:
(§1)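 11-point curves, 0.01 nM–1 μM final. 120 min at 22 °C, then filtration and scintillation counting. Nonspecific binding set by 10 μM naltrexone. Four-parameter IC50; Ki by Cheng–Prusoff.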

The target in series [2] is T2, Mu-type opioid receptor (Homo sapiens, UniProt P35372). Briefly: Antagonist activity at human opioid mu receptor expressed in CHO cells assessed as inhibition of DAMGO-induced [35S]GTP-gamma-S binding after 4 hrs by scintillation counting. The series is classed as functional, cell-based.
Series [3] addresses T3, Kappa-type opioid receptor (Homo sapiens, UniProt P41145). The series can be described thus: Antagonist activity at human opioid kappa receptor expressed in CHO cells assessed as inhibition of U69593-induced [35S]GTP-gamma-S binding after 4 hrs by scintillation counting. The series is classed as functional, cell-based.
The subject of series [4] is CHO. The series can be described thus: Selectivity ratio of Kb for human opioid mu receptor expressed in CHO cells to Kb for human opioid kappa receptor expressed in CHO cells. The series is classed as cell-based. A digest of the protocol: (§2)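 Kb ratios from antagonist [35S]GTP-γ-S SPA on CHO (κ, μ) or HEK293 (δ) membranes. Agonists at about 80% maximal: U69,593 300 nM (κ), DAMGO 1 μM (μ), DPDPE 30 nM (δ). 11-point curves, top 1 or 10 μM. Nonspecific binding: NorBNI, naltrexone or naltriben, each 10 μM. Kb = IC50/(1+D/EC50); geometric means with SEM.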

Series [5] has as its target T1, Delta-type opioid receptor. Briefly: Agonist activity at human opioid delta receptor expressed in HEK293 cells assessed as stimulation of [35S]-GTPgammaS binding at 10 uM. The series is classed as functional, cell-based. A digest of the protocol: (§3)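 Agonist mode: membranes from CHO (κ, μ) or HEK293 (δ) cells expressing cloned human receptors, no agonist added, tested at up to 10 μM. [35S]GTP-γ-S (0.5 nM final) binding in HEPES pH 7.4, MgCl2, NaCl, EDTA, DTT, 200 μM GDP. Read by WGA SPA beads after 2 h (δ) or 4 h (κ, μ) at room temperature, then 4 °C overnight.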

Series [6] deals with HEK293. Briefly: Selectivity ratio of Kb for human opioid delta receptor expressed in HEK293 cells to Kb for human opioid kappa receptor expressed in CHO cells. Format: cell-based. A digest of the protocol: as §2
Series [7] has as its target T3, Kappa-type opioid receptor. Briefly: Agonist activity at human opioid kappa receptor expressed in CHO cells assessed as stimulation of [35S]-GTPgammaS binding at 10 uM. Format: functional, cell-based. A digest of the protocol: as §3
In series [8] the target is T3, Kappa-type opioid receptor. Briefly: Displacement of [3H]diprenorphine from human opioid kappa receptor expressed in CHO cells after 120 mins by scintillation counting. Format: cell-based. In outline: as §1
The target in series [9] is T2, Mu-type opioid receptor. Briefly: Displacement of [3H]diprenorphine from human opioid mu receptor expressed in CHO cells after 120 mins by scintillation counting. Format: cell-based. A digest of the protocol: as §1
(Displacement assays read how much labelled ligand stays bound in the presence of the test substance.)

Series [10] concerns the target T2, Mu-type opioid receptor. Briefly: Agonist activity at human opioid mu receptor expressed in CHO cells assessed as stimulation of [35S]-GTPgammaS binding at 10 uM. Format: functional, cell-based. In outline: as §3
On the technique in general: GTPγS resists hydrolysis and so accumulates on activated G proteins.

The target of series [11] is T1, Delta-type opioid receptor. Briefly: Antagonist activity at human opioid delta receptor expressed in HEK293 cells assessed as inhibition of DPDPE-induced [35S]GTP-gamma-S binding after 4 hrs by scintillation counting. The series is classed as functional, cell-based.
For series [12], the system named is HEK293. The series can be described thus: Selectivity ratio of Ki for human opioid delta receptor expressed in HEK293 cells to Ki for human opioid kappa receptor expressed in CHO cells. Format: cell-based.
In series [13] the test system is CHO. The series can be described thus: Selectivity ratio of Ki for human opioid mu receptor expressed in CHO cells to Ki for human opioid kappa receptor expressed in CHO cells. The series is classed as cell-based.
The subject of series [14] is Striatum. Briefly: Drug uptake in rat striatum at 1 ug/kg, iv measured after 40 mins by LC/MS-MS analysis. The conditions noted are these: in vivo, 0.001 mg/kg. The series is classed as ADME, organism-based. A digest of the protocol: (§4)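 Groups of four rats received a single iv tracer dose and were killed 20 or 40 min later. Striatum was weighed, homogenized in 4 volumes acetonitrile/0.1% formic acid and centrifuged. The supernatant was diluted and analysed by LC/MS/MS against standards spiked into naive rat brain. %SUV = tissue amount/injected dose × 100.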

In series [15] the test system is Striatum. The series can be described thus: Drug uptake in rat striatum at 3 ug/kg, iv measured after 40 mins by LC/MS-MS analysis. Format: ADME, organism-based. The settings on record: in vivo, 0.003 mg/kg. In outline:
as §4

T3 sequence (P41145 whole entry): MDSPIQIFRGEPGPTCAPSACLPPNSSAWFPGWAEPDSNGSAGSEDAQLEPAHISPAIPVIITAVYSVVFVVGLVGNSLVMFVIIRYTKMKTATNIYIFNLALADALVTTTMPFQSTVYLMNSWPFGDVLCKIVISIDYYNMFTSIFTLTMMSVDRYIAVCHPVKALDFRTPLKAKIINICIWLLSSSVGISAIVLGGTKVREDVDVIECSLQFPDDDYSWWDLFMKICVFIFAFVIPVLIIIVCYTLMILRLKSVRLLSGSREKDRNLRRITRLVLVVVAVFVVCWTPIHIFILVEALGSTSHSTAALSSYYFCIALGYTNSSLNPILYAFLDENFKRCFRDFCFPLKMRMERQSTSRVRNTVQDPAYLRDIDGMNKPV
T1 sequence (P41143 whole entry): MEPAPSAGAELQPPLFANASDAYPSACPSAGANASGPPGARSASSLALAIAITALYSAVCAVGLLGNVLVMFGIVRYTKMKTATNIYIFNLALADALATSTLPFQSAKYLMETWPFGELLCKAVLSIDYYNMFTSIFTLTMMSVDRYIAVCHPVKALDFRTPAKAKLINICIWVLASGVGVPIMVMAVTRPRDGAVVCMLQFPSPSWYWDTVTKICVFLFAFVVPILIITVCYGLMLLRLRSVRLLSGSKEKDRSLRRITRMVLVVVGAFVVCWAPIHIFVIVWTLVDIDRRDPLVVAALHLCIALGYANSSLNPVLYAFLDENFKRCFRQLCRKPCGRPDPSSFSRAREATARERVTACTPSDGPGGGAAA
T2 sequence (P35372 whole entry): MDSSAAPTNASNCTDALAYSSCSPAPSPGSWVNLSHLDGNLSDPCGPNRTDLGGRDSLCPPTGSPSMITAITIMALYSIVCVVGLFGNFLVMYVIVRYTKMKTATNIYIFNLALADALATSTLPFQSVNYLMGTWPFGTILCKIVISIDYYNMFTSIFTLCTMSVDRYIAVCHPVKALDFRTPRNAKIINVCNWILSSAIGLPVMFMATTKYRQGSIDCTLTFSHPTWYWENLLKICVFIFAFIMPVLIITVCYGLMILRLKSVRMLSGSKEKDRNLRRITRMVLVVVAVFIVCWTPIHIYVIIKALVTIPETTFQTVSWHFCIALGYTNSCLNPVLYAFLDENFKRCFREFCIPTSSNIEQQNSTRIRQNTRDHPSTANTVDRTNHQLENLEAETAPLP

What is called Ki is the dissociation constant of the complex between target and ligand, obtained from inhibition or displacement. A lower Ki goes with higher affinity. The term Kb denotes the equilibrium dissociation constant of an antagonist, usually derived from a functional assay. In the case of `CC1(C)CN(Cc2ccc(Oc3ccc(C(N)=O)cn3)cc2)[C@H]1c1ccccc1`, the Ki is > 500 nM in [1], 26.7 nM in [8] and 107 nM in series [9]. The Kb is 43.8 nM in series [2], 15.2 nM in series [3] and > 1000 nM in series [11]. The Ratio is 3 in series [4] and > 65 in series [6]. The outcome in series [5], in series [7] and in series [10] was inactive.

As for `NC(=O)c1ccc(Oc2ccc(CN3CCCC3c3ccccc3)cc2)nc1` (racemic), the Ki in series [1] was > 500 nM; in series [8], 9.21 nM; in series [9], 232 nM. Further, the Kb in series [2] was 150 nM; in series [3], 17 nM; in series [11] it was 635 nM. In addition, the Ratio Ki is > 50 in series [12] and 25 in [13]. Further, the Ratio in series [4] stood at 9; in series [6], 37. Also, the outcome in [5], in series [7] and in [10] was inactive.

With `Oc1ccc2c3c1O[C@H]1c4[nH]c5c(c4C[C@@]4(O)[C@@H](C2)N(CC2CC2)CC[C@]314)C[C@@]1(O)[C@H]2Cc3ccc(O)c4c3[C@@]1(CCN2CC1CC1)[C@H]5O4`, the result in series [5], in series [7] and in series [10] was inactive.

On to `NC(=O)c1ccc(Oc2ccc(CN3CCC[C@@H]3c3cccnc3)cc2)c(Cl)c1`, for which the Ki in [1] was > 500 nM; in series [8] it was 44.9 nM; in series [9], > 500 nM. Moreover, the Ratio Ki in series [12] and in series [13] was > 11 each time. Also, the outcome in series [5], in series [7] and in [10] was inactive.

With `Cc1cc(C)cc([C@@H]2CCCN2Cc2ccc(Oc3ccc(C(N)=O)cc3F)cc2)c1` [ATICAPRANT], the Kb in [2] was found to be 17.4 nM; in [3] it was 0.813 nM; in [11] it was 110 nM. The values for the Ratio Ki in series [12] and in series [13] were 175 and 24, respectively. In addition, the Ratio in [4] stood at 21; in series [6], 135. Also, the outcome in series [5], in [7] and in series [10] was inactive. In addition, the Ki in series [8] was 0.949 nM; in series [9], 22.7 nM.

Regarding `NC(=O)c1ccc(Oc2ccc(CN3CCC[C@@H]3c3cccc(F)c3)cc2)c(F)c1`, the Ki is > 500 nM in series [1], 53.7 nM in [8] and > 500 nM in series [9]. Moreover, the values for the Kb in [2], in series [3] and in [11] were > 500 nM, 88.7 nM and > 1000 nM, respectively. Besides, the Ratio Ki in series [12] and in series [13] was > 9 each time. Besides, the Ratio in [4] and in series [6] was > 5 throughout. Also, the outcome in [5], in series [7] and in series [10] was inactive.

`CC1(C)CN(Cc2ccc(Oc3ccc(C(N)=O)cn3)cc2)[C@@H]1c1ccccc1`: the Ki is > 500 nM in series [1], 1.05 nM in [8] and 43.1 nM in [9]. The values for the Kb in series [2], in series [3] and in [11] were 36.6 nM, 2.46 nM and 338 nM, respectively. The compound further had an SUV in [14] of 270%. For the same compound, the Ratio in series [4] was 15; in [6], 137. In addition, the outcome in series [5], in [7] and in [10] was inactive.

`NC(=O)c1ccc(Oc2ccc(CNCc3ccccc3)cc2)nc1`: the Ki in series [1] worked out at 27.6 nM; in series [8] it was 1.78 nM; in series [9], 2.43 nM. The Kb was determined as 3.8 nM in series [2], 4.33 nM in series [3] and 60.3 nM in [11]. In addition, the Ratio Ki in series [12] amounted to 16; in [13], 1. Also, the results for the Ratio in series [4] and in series [6] were 1 and 14, respectively. For the same compound, the outcome in series [5], in [7] and in [10] was inactive.

`Cc1cc(C)cc([C@H]2CCCN2Cc2ccc(Oc3ccc(C(N)=O)cc3F)cc2)c1`: the Ki in series [1] amounted to 165 nM; in series [8] it was 14 nM; in series [9], 101 nM. Also, the Kb in series [2] was 69.6 nM; in series [3], 44.8 nM; in [11], 220 nM. Further, the Ratio Ki amounted to 12 in series [12] and 7 in [13]. Moreover, the figures for the Ratio in series [4] and in [6] were 2 and 5, respectively. The outcome in series [5], in [7] and in series [10] was inactive.

For the compound `NC(=O)c1ccc(Oc2ccc(CN3CCCC3c3cccnc3)cc2)c(Cl)c1` (racemic), the Ki in series [1] turned out to be 251 nM; in series [8] it was 0.622 nM; in series [9], 31.5 nM. The Ratio Ki in series [12] was found to be 404; in series [13], 51. Also, the result in series [5], in series [7] and in series [10] was inactive.

Regarding `CC(C)[C@@H](CN1CC[C@@](C)(c2cccc(O)c2)[C@@H](C)C1)NC(=O)[C@H]1Cc2ccc(O)cc2CN1C`, the inhibition constant Ki in [1] is > 500 nM; in series [8], 0.153 nM; in series [9] it was 30.8 nM. Further, in series [15], the SUV was 23%. Also, the Kb in series [2] was determined as 11.2 nM; in series [3], 0.162 nM; in series [11], 619 nM. The Ratio Ki in series [12] is > 3200; in [13] it was 201. In addition, the figures for the Ratio in series [4] and in series [6] were 69 and 3820, respectively. Besides, the result in series [5], in series [7] and in [10] was inactive.

Consider `NC(=O)c1ccc(Oc2ccc(CN3CCCC3c3cccc(F)c3)cc2)c(F)c1` (racemic), for which the inhibition constant Ki in series [1] came out at 187 nM; in series [8], 0.617 nM; in series [9] it was 41.1 nM. Besides, the Kb was determined as 63.5 nM in [2], 3.52 nM in series [3] and 525 nM in series [11]. Further, the Ratio Ki in series [12] worked out at 303; in [13] it was 67. Besides, the Ratio in series [4] is 18; in series [6], 149. Further, the result in series [5], in [7] and in [10] was inactive.

As for `CC(C)[C@@H](CN1CC[C@@](C)(c2cccc(O)c2)[C@@H](C)C1)NC(=O)[C@H]1Cc2ccc(O)cc2CN1`, the outcome in series [5], in [7] and in [10] was inactive.

Turning to `CC1(C)CN(Cc2ccc(Oc3ccc(C(N)=O)cn3)cc2)C1c1ccccc1` (racemic), the Ki was > 500 nM in series [1], 1.41 nM in series [8] and 52.7 nM in [9]. Moreover, the outcome in series [5], in [7] and in series [10] was inactive.
